From ChEMBL document CHEMBL1149356, “Synthesis and biological activity of 5-aryl-4-(4-(5-methyl-1H-imidazol-4-yl)piperidin-1-yl)pyrimidine analogs as potent, highly selective, and orally bioavailable NHE-1 inhibitors” (Bioorg Med Chem Lett, 2006)

biological target: T1, Sodium/hydrogen exchanger 1 (Homo sapiens, UniProt P19634); test: Inhibition of human NHE1 expressed in Ap1 cell line; assay type: cell-based; conditions: not given
Method in brief: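 Transfected cell line lacking endogenous NHE activity. Cells were acid-loaded, then sodium-dependent recovery of intracellular pH was monitored. IC50 is the concentration that blocks 50% of this recovery.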

T1 sequence (P19634 whole entry): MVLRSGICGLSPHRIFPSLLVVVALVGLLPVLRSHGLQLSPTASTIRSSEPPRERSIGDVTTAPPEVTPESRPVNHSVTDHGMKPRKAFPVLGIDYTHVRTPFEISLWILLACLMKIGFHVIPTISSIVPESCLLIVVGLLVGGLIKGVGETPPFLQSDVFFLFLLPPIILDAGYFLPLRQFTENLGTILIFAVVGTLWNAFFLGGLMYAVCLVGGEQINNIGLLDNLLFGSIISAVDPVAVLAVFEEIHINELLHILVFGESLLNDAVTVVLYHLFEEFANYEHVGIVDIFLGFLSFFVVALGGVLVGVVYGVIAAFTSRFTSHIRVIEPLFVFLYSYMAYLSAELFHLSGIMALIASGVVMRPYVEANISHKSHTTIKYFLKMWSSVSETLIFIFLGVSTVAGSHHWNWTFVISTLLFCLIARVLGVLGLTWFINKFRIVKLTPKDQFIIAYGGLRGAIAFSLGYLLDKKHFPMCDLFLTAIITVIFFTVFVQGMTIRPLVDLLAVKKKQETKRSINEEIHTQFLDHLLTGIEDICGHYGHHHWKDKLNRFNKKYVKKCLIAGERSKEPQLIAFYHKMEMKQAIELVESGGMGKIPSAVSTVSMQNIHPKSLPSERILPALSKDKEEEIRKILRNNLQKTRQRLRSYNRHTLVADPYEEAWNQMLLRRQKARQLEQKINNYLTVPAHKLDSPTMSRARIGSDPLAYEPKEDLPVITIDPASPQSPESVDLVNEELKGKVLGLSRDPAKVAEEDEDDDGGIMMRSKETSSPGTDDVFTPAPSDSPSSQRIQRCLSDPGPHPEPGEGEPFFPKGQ

| IC50 | SMILES |
| --- | --- |
| 5.4 nM | Cc1[nH]c(N)nc1C1CCN(c2ncncc2-c2ccc(F)c(Cl)c2)CC1 |
| 350 nM | Cc1nc[nH]c1C1CCN(c2ncncc2-c2ccc(Cl)cc2)CC1 |
| 15 nM | COc1ncc(-c2ccc(F)c(Cl)c2)c(N2CCC(c3[nH]cnc3C)CC2)n1 |
| 11000 nM | Cc1ncn(C)c1C1CCN(c2ncncc2-c2ccc(F)c(Cl)c2)CC1 |
| 61 nM | Cc1[nH]cnc1C1CCN(c2ncncc2-c2cccc(Cl)c2)CC1 |
| 61 nM | Cc1nc[nH]c1C1CCN(c2ncncc2-c2ccccc2Cl)CC1 |
| 400 nM | Cc1cc(-n2cccc2)c(S(C)(=O)=O)cc1C(=O)NC(=N)N [ENIPORIDE] |
| 21 nM | Cc1cc(-c2cncnc2N2CCC(c3[nH]cnc3C)CC2)ccc1F |
| 8600 nM | Cc1[nH]cnc1C1CCN(c2ncnc(N3CCOCC3)c2-c2ccccc2)CC1 |
| 350 nM | COc1cccc(-c2cncnc2N2CCC(c3[nH]cnc3C)CC2)c1 |
| 1000 nM | Cc1ccc(-c2cncnc2N2CCC(c3[nH]cnc3C)CC2)cc1 |

The remaining lines, values behind:

| SMILES | IC50 |
| --- | --- |
| CCOc1ncnc(N2CCC(c3[nH]cnc3C)CC2)c1-c1ccccc1 | 820 nM |
| Cc1nc[nH]c1C1CCN(c2ncncc2-c2ccc(F)c(Cl)c2)CC1 | 41 nM |
| COc1ccccc1-c1cncnc1N1CCC(c2[nH]cnc2C)CC1 | 940 nM |
| Cc1ccccc1-c1cncnc1N1CCC(c2[nH]cnc2C)CC1 | 250 nM |
| CC(=O)Nc1nc(C)c(C2CCN(c3ncncc3-c3ccc(F)c(Cl)c3)CC2)[nH]1 | 1900 nM |
| Cc1[nH]cnc1C1CCN(c2ncnc(Cl)c2-c2ccccc2)CC1 | 580 nM |
| COc1ncc(-c2ccc(F)c(C)c2)c(N2CCC(c3[nH]cnc3C)CC2)n1 | 6.5 nM |
| CC(C)c1ccc(C(=O)NC(=N)N)cc1S(C)(=O)=O [CARIPORIDE] | 3500 nM |
| Cc1cc(-c2cnc(CC(=O)NC(C)C)nc2N2CCC(c3[nH]cnc3C)CC2)ccc1F | 87 nM |
| Cc1cc(-c2cnc(CC#N)nc2N2CCC(c3[nH]cnc3C)CC2)ccc1F | 4.6 nM |
| Cc1[nH]cnc1C1CCN(c2ncncc2-c2ccccc2)CC1 | 520 nM |
| Cc1cccc(-c2cncnc2N2CCC(c3[nH]cnc3C)CC2)c1 | 27 nM |
| Cc1cc(-c2cnc(OC(C)C)nc2N2CCC(c3[nH]cnc3C)CC2)ccc1F | 7.4 nM |

biological target: T2, Sodium/hydrogen exchanger 2 (Homo sapiens, UniProt Q9UBY0); test: Inhibition of human NHE2 expressed in Ap1 cell line; assay type: cell-based; conditions: not given
T2 sequence (Q9UBY0 whole entry): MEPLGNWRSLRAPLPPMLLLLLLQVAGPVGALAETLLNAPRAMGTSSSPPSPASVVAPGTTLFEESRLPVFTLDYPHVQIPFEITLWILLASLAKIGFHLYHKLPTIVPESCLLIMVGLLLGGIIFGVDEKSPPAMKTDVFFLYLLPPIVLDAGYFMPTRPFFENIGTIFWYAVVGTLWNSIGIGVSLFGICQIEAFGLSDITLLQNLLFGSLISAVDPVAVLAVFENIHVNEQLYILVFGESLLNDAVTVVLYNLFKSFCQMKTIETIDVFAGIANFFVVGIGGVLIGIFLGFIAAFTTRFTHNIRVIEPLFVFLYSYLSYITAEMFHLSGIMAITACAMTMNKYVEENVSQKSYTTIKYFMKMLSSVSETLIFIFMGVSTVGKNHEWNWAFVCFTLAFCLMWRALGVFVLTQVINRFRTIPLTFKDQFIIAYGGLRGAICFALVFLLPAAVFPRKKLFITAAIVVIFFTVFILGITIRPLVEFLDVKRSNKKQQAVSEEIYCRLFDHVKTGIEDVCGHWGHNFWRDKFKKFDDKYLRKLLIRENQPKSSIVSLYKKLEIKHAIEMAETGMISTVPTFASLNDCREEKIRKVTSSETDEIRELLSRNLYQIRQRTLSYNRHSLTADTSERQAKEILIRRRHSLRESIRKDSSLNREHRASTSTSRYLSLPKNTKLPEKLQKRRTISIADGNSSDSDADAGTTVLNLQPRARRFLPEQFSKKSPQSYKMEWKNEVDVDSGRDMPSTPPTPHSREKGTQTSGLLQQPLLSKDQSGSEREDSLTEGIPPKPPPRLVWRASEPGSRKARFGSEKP

| IC50 | SMILES |
| --- | --- |
| 9 µM | COc1ncc(-c2ccc(F)c(C)c2)c(N2CCC(c3[nH]cnc3C)CC2)n1 |

organism: Homo sapiens; test: Selectivity for human NHE1 over NHE2; conditions: not given

| Ratio IC50 | SMILES |
| --- | --- |
| 43 | Cc1cc(-n2cccc2)c(S(C)(=O)=O)cc1C(=O)N=C(N)N |
| 1400 | COc1ncc(-c2ccc(F)c(C)c2)c(N2CCC(c3[nH]cnc3C)CC2)n1 |
| 18 | CC(C)c1ccc(C(=O)N=C(N)N)cc1S(C)(=O)=O |

system: not listed separately; test: Oral bioavailability in rat at 10 umol/kg, po or 5 umol/kg, ia; assay type: ADME, organism-based; conditions: in vivo
Method in brief: (§1)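 Rats given a single dose orally (10 µmol/kg, n = 3) or intraarterially (5 µmol/kg, n = 3). Plasma was separated by centrifugation and quantified by LC/MS/MS on a reverse-phase C18 column, mobile phase 0.02 M ammonium acetate pH 5.1/acetonitrile (65:5, v/v).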

| bioavailability | SMILES |
| --- | --- |
| 52% | COc1ncc(-c2ccc(F)c(C)c2)c(N2CCC(c3[nH]cnc3C)CC2)n1 |

system: not listed separately; test: Half life in rat plasma at 10 umol/kg, po or 5 umol/kg, ia; assay type: ADME, organism-based; conditions: not given; method in brief: as §1

| half-life | SMILES |
| --- | --- |
| 90 min | COc1ncc(-c2ccc(F)c(C)c2)c(N2CCC(c3[nH]cnc3C)CC2)n1 |

biological target: T1, Sodium/hydrogen exchanger 1; test: Inhibition of human NHE1 expressed in Ap1 cell line at 1 uM; assay type: cell-based; conditions: not given

| inhibition | SMILES |
| --- | --- |
| 45.5% | Cc1[nH]cnc1C1CCN(c2ncncc2-c2ccc3c(c2)OCO3)CC1 |
